Assay [1] addresses T1, Signal transducer and activator of transcription 6 (Homo sapiens) (UniProt P42226).
T1 sequence (whole entry): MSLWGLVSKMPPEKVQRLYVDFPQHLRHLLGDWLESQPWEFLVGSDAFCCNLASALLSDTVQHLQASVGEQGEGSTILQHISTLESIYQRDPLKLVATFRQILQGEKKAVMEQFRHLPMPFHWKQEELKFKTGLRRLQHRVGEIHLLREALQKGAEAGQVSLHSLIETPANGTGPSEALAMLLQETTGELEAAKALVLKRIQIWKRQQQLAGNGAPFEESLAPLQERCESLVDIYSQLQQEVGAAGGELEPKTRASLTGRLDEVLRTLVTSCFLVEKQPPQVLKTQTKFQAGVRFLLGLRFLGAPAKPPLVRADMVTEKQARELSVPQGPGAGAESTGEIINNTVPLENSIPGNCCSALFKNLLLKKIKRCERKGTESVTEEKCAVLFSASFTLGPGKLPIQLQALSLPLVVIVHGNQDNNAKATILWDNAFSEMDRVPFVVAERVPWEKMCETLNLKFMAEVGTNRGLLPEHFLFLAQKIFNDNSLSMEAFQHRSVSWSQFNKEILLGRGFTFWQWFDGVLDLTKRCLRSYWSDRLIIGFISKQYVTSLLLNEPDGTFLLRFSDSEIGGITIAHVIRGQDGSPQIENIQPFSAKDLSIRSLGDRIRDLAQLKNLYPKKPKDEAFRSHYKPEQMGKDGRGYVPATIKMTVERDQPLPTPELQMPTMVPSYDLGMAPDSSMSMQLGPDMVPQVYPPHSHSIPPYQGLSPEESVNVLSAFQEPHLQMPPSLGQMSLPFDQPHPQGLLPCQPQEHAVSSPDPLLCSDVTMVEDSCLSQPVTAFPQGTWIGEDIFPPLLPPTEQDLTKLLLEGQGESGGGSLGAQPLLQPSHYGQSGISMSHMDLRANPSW
Briefly: Inhibition of IL4-induced STAT6 phosphorylation in human MDA-MB-468 cells at 0.1 to 5 uM incubated for 2 hrs followed by stimulation with IL4 for 1 hr by Western blot assay. Type of assay: cell-based. The gist of the method:
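MDA-MB-468 breast cancer cells serum-starved, treated with prodrugs, then IL-4 stimulated; pSTAT6 read by Western blot.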
(In general: In western blotting, separated proteins are transferred to a membrane and probed.)

Assay [2] addresses T1, Signal transducer and activator of transcription 6 (Homo sapiens). Briefly: Inhibition of IL4-stimulated STAT6 phosphorylation at tyrosine 641 in human Beas-2B cells at 0.025 to 5 uM incubated for 2 hrs followed by stimulation with IL4 for 1 hr by Western blot assay. Type of assay: cell-based. The gist of the method: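 Beas-2B seeded at 3.0 × 10^5 cells/well the day before; prodrugs from DMSO stocks added to final concentrations for 2 h, then IL-4 (2 ng/mL) for 1 h. PBS-washed cells lysed with PMSF, protein by modified Lowry; blots blocked in 3% BSA/TBST, probed for pSTAT6 (Tyr641), stripped and reprobed for total STAT6; ECL on X-ray film.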

Assay [3] concerns the target Signal transducer and activator of transcription 3 (Mus musculus) (UniProt P42227). Briefly: Inhibition of IL6-induced STAT3 phosphorylation at S727 in CD4+ T lymphocytes isolated from C57BL/6J mouse preincubated for 2 hrs followed by activation with plate-bound anti-CD3/anti-CD28 for 15 mins by Western blot analysis.
For assay [4], the target named is T1, Signal transducer and activator of transcription 6 (Homo sapiens). Description: Inhibition of IL-13-stimulated STAT6 SH2 domain phosphorylation in human Beas-2B cells assessed as inhibition of CCL26 mRNA expression at 100 nM preincubated for 2 hrs followed by stimulation with IL-13 for 24 hrs by RT-PCR analysis relative to control.
Assay [5] has as its target RAC-alpha serine/threonine-protein kinase (Homo sapiens) (UniProt P31749). Briefly: Inhibition of EGF-induced AKT phosphorylation at S473 in human MDA-MB-468 cells at 5 uM incubated for 2 hrs followed by stimulation with EGF for 1 hr by Western blot assay. Type of assay: cell-based.
The species entered for assay [6] is Mus musculus. Briefly: Inhibition of IL2-induced STAT5 phosphorylation at Y694 in CD4+ T lymphocytes isolated from C57BL/6J mouse at 0.5 to 5 uM preincubated for 2 hrs followed by activation with plate-bound anti-CD3/anti-CD28 and IL2 for 15 mins by Western blot analysis. Type of assay: cell-based. In short, it runs like this:
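CD4+ T cells from C57BL/6J mice, sorted by AutoMACS; activated 15 min with plate-bound anti-CD3 and/or anti-CD28 with IL-2, IL-6 or IL-4; lysed with protease inhibitors plus 10 mM NaF and 1 mM Na3VO4; Bradford-normalised immunoblots for pSTAT1 (Tyr701), pSTAT5 (Tyr694), pSTAT6 (Tyr641) and total STATs.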

Structures are written as SMILES. Activity calls are given as the source filed them. The calls are words filed in the database; no cut-off is given here.

RAC-alpha serine/threonine-protein kinase (Homo sapiens), sequence (P31749 whole entry): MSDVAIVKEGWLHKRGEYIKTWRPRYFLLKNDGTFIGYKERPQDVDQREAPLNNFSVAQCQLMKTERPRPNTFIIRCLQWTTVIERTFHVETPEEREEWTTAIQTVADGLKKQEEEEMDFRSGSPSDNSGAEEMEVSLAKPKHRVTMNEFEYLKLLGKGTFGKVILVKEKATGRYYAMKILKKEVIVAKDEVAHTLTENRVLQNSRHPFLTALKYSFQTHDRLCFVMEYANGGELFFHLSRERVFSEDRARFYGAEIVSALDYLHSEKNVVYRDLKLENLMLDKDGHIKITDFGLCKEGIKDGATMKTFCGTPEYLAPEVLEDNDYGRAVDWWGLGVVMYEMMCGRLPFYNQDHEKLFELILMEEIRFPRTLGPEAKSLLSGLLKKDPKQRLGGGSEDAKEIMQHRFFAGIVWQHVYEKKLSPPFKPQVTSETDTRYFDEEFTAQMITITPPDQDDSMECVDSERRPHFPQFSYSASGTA
Signal transducer and activator of transcription 3 (Mus musculus), sequence (P42227 whole entry, the tested form may be a part): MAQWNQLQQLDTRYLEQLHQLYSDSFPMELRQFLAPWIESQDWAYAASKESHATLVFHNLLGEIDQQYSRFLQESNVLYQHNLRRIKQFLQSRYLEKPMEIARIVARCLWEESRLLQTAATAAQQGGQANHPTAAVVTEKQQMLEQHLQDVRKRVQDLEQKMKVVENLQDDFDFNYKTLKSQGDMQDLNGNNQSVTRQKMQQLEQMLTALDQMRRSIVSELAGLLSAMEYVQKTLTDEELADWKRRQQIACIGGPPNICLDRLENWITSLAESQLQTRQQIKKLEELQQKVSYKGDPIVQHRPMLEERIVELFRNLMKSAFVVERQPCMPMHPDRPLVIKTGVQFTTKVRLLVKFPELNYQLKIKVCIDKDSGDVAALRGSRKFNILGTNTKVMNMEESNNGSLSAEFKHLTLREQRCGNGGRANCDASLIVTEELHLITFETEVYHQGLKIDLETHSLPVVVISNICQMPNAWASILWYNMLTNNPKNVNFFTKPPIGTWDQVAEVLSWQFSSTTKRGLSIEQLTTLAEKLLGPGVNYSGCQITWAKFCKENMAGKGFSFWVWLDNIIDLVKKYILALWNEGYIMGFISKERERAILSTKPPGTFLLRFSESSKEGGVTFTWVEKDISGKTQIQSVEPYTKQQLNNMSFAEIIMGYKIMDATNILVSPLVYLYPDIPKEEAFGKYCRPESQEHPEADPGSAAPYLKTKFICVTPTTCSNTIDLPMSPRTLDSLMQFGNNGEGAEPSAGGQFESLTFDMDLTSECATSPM

One may read the inhibition as the percentage by which the read-out fell short of the control. For `C/C(=C\C(=O)N[C@H](C(=O)N1CCC[C@H]1C(=O)N(C)c1ccccc1)C(C)(C)C)c1ccc(C(F)(F)P(=O)(OCOC(=O)C(C)(C)C)OCOC(=O)C(C)(C)C)cc1`, the inhibition result in assay [1], in assay [2], in assay [5] and in assay [6] was “Active” throughout. For the same compound, the inhibition entry in assay [3] is “inactive”. For the same compound, the inhibition in assay [4] was greater than 50%.

Source of the values: ChEMBL document CHEMBL3739303, “Targeting the Src Homology 2 (SH2) Domain of Signal Transducer and Activator of Transcription 6 (STAT6) with Cell-Permeable, Phosphatase-Stable Phosphopeptide Mimics Potently Inhibits Tyr641 Phosphorylation and Transcriptional Activity” (J Med Chem, 2015).
